High-throughput results deposited in PubChem BioAssay by several laboratories.
This is a sample that favours compounds with a hit; in the whole collection about 1.9% have one here.
NR2E3 ag-1: human photoreceptor-specific nuclear receptor agonism | CHO-S Gal4-NCOR/VP16-NR2E3 two-hybrid, luciferase | inhibition of corepressor binding, % at 3.98 µM | hit rate 0.35% among 360,000 | Q9Y5X4;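 active means inhibition above the mean of all tested compounds plus 3 SD, cut at about 70% in these data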;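 further: 0% = DMSO with NR2E3 transfected cells and 100% = cells lacking NR2E3 construct; higher means lower luciferase signal from less NR2E3 corepressor binding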
Target sequence (Q9Y5X4 whole entry, looked up, the tested form may be a part): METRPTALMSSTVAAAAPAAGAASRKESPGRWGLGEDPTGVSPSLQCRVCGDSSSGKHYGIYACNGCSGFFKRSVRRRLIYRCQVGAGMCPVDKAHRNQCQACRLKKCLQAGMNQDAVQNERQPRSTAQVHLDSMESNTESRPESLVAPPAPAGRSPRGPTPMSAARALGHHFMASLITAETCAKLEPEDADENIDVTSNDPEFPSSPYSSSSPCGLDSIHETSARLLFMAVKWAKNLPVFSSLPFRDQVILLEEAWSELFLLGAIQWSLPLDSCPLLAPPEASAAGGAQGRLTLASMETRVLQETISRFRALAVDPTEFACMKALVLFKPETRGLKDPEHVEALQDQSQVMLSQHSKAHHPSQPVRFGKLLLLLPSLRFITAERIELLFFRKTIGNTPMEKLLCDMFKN
SKN-1 block: C. elegans SKN-1 inhibition; AID 624304; hit rate 0.49% among 360,000; C. elegans VP596 Pgst-4::GFP/RFP ratio, acrylamide-induced, 24 h; inhibition, % at 21.8 µM;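 active means interference check ratio from 0.5 to 1.5 plus GFP to RFP signal ratio inhibition reaching or exceeding a fixed threshold, cut at about 30% in these data, passing the limit was not always enough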
NR2E3 ag-2: agonists of human nuclear receptor NR2E3; Q9Y5X4; GST-NR2E3/biotin-RetCOR TR-FRET, 1536-well; inhibition of corepressor binding, % at 4.78 µM; hit rate 0.12% among 320,000;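 active means percent inhibition above the cutoff of mean plus 3 SD of all tested compounds, set per screening campaign, cut at about 20% in these data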;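 further: 0% = DMSO wells and 100% = biotin wells as full block of FRET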
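Format: 1536-well format; test system: GST-NR2E3 and biotin-RetCOR proteins; read-out basis: percent inhibition of TR-FRET ratio; timing: 5 h incubation at 4 °C; detection: time-resolved FRET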
Rev-erbA mod: Rev-erb alpha (human) modulation | activity, % at 10 µM | hit rate 0.79% among 370,000 | Rev-erbα–FITC-DNA binding, fluorescence polarization, 90 min;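 active means activity above about 14%, limit read from the data; passing the limit was not always enough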;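 further: 0% = DMSO wells with 35 nM protein and 100% = DMSO wells with 750 nM protein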
MT1-MMP act inh: MT1-MMP (human) activation inhibition | hit rate 0.061% among 360,000 | P50281 | GFP/RFP ratio change, % at 20 µM | HT1080 RFP-PRO-GFP cells, GFP/RFP ratio fluorescence, overnight; percent of plate control window, DMSO zero;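 active means GFP/RFP ratio change of at least 30% with cell ATP level not reduced by more than half and red fluorescence within 50% of control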
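Assay system: HT1080 RFP-PRO-GFP cells. Benchmarks: DMSO vehicle wells and RFP-L50D-GFP reporter cell wells. Times: overnight cell settling, then overnight compound exposure, 37 °C, 5% CO2. Compound: 20 µM single dose, 1% DMSO. Read-out basis: GFP/RFP fluorescence ratio.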
PG9 binder: small molecules binding HIV-1 gp120 antibody PG9; TR-FRET gp120-PG9 antibody binding; inhibition, % at 6.7 µM; hit rate 0.43% among 360,000; in the data active means inhibition above about 8.5%
NR2E3 ag confirm: confirmation of human NR2E3 agonists | shares compounds with NR2E3 ag-1 | CHO-S mammalian two-hybrid NR2E3-NCOR, luciferase luminescence | inhibition, % at 3.98 µM | hit rate 51% among 2,300 | AID 624378;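 active means average inhibition above a cutoff equal to the mean inhibition of all tested compounds plus one SD, cut at about 70% in these data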;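 further: 0% = DMSO in NR2E3 cells and 100% = DMSO in cells lacking NR2E3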
VP16 counter: GAL4-VP16 reporter inhibition in NR2E3 agonist counterscreen | AID 624379 | inhibition, % at 3.98 µM | hit rate 29% among 2,300 | shares compounds with NR2E3 ag-1 | CHO-S GAL4-VP16 luciferase reporter, luminescence;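 active means mean inhibition above a cutoff equal to the average over all tested compounds plus one standard deviation, cut at about 70% in these data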;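 further: luciferase from a UAS reporter driven by GAL4-VP16 transactivation; 0% = DMSO with VP16-transfected cells and 100% = DMSO with cells lacking VP16; higher means less reporter light so more repression of VP16 activity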
An asterisk follows results filed as active; . = no result given.

SMILES	NR2E3 ag-1	SKN-1 block	NR2E3 ag-2	Rev-erbA mod	MT1-MMP act inh	PG9 binder	NR2E3 ag confirm	VP16 counter
S=c1nc2ccccc2c2nc(-c3ccccc3Br)[nH]n12	78*	18	7	-3	7	0	-9	-12
COc1ccc(C(=O)CSc2nnc(-c3ccc(S(=O)(=O)N4CCOCC4)cc3)o2)cc1	0	-7	0	14	3	3	.	.
Cc1nn(-c2ccc3ccccc3c2)c(=O)c2ccccc12	-126	19	-2	4	-3	0	.	.
COc1cccc(CNC(=O)[C@H]2CCCN2C(=O)[C@H]2CCCN2C(=O)c2ccc(C)cc2)c1	.	.	.	-10	.	1	.	.
O=C(Nc1nccs1)c1ccc(-c2ccc([N+](=O)[O-])cc2)o1	-136	30	-7	-24	-4	4	.	.
Cc1ccc(S(=O)(=O)NCc2ccccc2)cc1C(=O)NCCc1ccc(S(N)(=O)=O)cc1	58	-14	5	-1	7	0	4	1
COc1cccc(C(=O)c2sc(NC(C)C)nc2N)c1	94*	12	2	-5	-2	1	94*	50
COC(=O)C[C@@H]1CC[C@H]2[C@@H](COc3ccc(NC(=O)Nc4ccccc4)cc3C(=O)N2C)O1	.	.	.	-2	.	.	.	.
COc1cccc2c1C(=O)C=C(C)C2=O	-65	13	-19	1	-95	-1	.	.
CCCN1CCN(C(=O)c2cc(COc3ccc4ncccc4c3)on2)CC1	61	-12	2	-4	5	0	44	68
CC(=O)OCC(=O)[C@@]1(O)CCC2C3CCC4=CC(=O)CC[C@]4(C)C3C(=O)C[C@@]21C (stereo not given in full)	.	.	.	-1	.	.	.	.
O=C(O)c1cc(O)ccc1O	-34	-14	.	2	0	-2	.	.
CCCc1nc(SCC(=O)Nc2nccs2)c2ccccc2n1	5	-1	4	-5	0	7	.	.
O=C(Nc1ccc(Cn2cccn2)cc1)c1ccc(COc2ccccc2Br)cc1	64	-19	-4	-2	.	-1	86*	-15
CN1CCCC2(CCCN(Cc3nc(Cc4cccc(C(F)(F)F)c4)no3)C2)C1 (stereo not given)	-3	-13	0	-1	-2	0	.	.
O=C(CCc1c[nH]c2ccccc12)Nc1ccc(Oc2cccnc2)cc1	.	.	.	1	.	1	.	.
Cc1cc(C(=O)CSc2nnc3ccccn23)c(C)n1-c1ccccc1	62	-3	-1	-1	.	1	98*	-74
OCC1SC(O)C(O)C(O)C1O (stereo not given)	.	.	.	-3	.	-1	.	.
Cc1cc(Oc2cccc3c2S(=O)(=O)N([C@H](C)c2ccccc2)C[C@@H](COCc2ccccc2)O3)cc(C)c1C	.	.	.	-4	.	1	.	.
CO/N=C(\C(=O)N[C@H]1C(=O)N2C(C(=O)OCOC(=O)C(C)(C)C)=C(/C=C\c3scnc3C)CSC12)c1csc(N)n1 (stereo not given in full)	.	.	.	-11	.	.	.	.
Cc1ccc(-n2ncc3c(SCc4cccc(C)c4)ncnc32)cc1	-33	3	2	-1	3	-2	.	.
CSc1ccc(Cl)c(C(=O)OCC(=O)NCc2ccco2)c1	10	1	3	-1	-3	0	.	.
Clc1ccsc1-c1ccnc(-n2cccc2)n1	-26	27	1	-4	-2	2	.	.
Cc1ccc(S(=O)(=O)/N=C2\C=C(Nc3ccc(O)cc3)C(=O)c3ccccc32)cc1	102*	16	.	.	-19	.	100*	99*
O=S1(=O)CC(N2CCSCC2)CN1Cc1cn(Cc2ccc(C(F)(F)F)cc2)nn1 (stereo not given)	-13	7	.	-10	4	-2	.	.
SMILES	NR2E3 ag-1	SKN-1 block	NR2E3 ag-2	Rev-erbA mod	MT1-MMP act inh	PG9 binder	NR2E3 ag confirm	VP16 counter
COCCC1CCCCN1C(=O)c1cc(COc2ccc(-n3cncn3)cc2)on1 (stereo not given)	105*	-4	16	2	12	-2	95*	79*
O=C(Cc1ccc2c(c1)OCO2)N1CCC(n2nc(-c3ccccc3)oc2=O)CC1	.	.	.	-4	.	.	.	.
CCC(c1nnnn1-c1ccc2c(c1)OCCO2)N1CCN(c2ccc(F)cc2)CC1 (stereo not given)	54	14	.	.	0	.	53	48
Cc1ccccc1-c1nnn(CC(=O)NCc2ccc3c(c2)OCO3)n1	-7	-8	-2	0	8	1	.	.
CC1=C(O)c2ccccc2C(=O)C1=O	53	6	.	2	11	-19	85*	49
O=C(Nc1ccc(OCC(F)(F)C(F)F)c(C(F)(F)F)c1)c1ccccc1O	99*	4	3	1	-29	-1	98*	75*
CCN(CC)c1ccc(-c2nn3c(-c4ccccc4OC)nnc3s2)cc1	57	-3	1	.	16	.	-38	8
Cc1ccc(-c2nc3ncccc3o2)cc1NC(=O)CC(C)C	-8	2	-1	6	-1	-1	.	.
COc1ccc(NS(=O)(=O)c2ccc(N3CCCC3)c(N)c2)cc1	89*	25	-1	2	-1	-3	77*	72*
Cc1cc(SCC(=O)N2CCCC2=O)nc2c(C)cccc12	-2	-2	-4	0	6	1	.	.
CC(C)(C)c1ccc(OCC(O)CN2CCc3ccccc3C2)cc1 (stereo not given)	85*	-13	3	9	3	0	-3	2
COC(=O)C1CCCN(C(=O)C2CCN(S(=O)(=O)c3cccc4cccnc34)CC2)C1 (stereo not given)	.	.	.	0	.	.	.	.
CC(=O)c1c(C)oc2ccc(N(C(C)=O)S(=O)(=O)c3ccc(Br)cc3)cc12	90*	-8	7	0	-2	-2	90*	73*
CCc1c(C)nc(SC/C=C/c2ccccc2)[nH]c1=O	83*	-7	-1	.	5	.	41	43
CC(=O)N1CC(C)Sc2ccc(S(=O)(=O)NCc3ccc(Cl)cc3)cc21 (stereo not given)	48	15	5	-2	-4	0	42	42
CC(C)(C)c1ccc(-c2nnc(SCC(=O)c3ccc([N+](=O)[O-])cc3)n2-c2ccc(Cl)cc2)cc1	.	.	.	-2	.	.	.	.
CCOC(=O)C1=C(CN2CCSCC2)NC(=O)NC1c1cc(C)ccc1C (stereo not given)	-2	-3	1	-1	-3	-1	.	.
CCCCCCCCSC1=CC(=O)C(OC)=C(OC)C1=O	59	9	.	8	-21	3	93*	68
CC1Sc2ccc(S(=O)(=O)N3CCC(C(=O)Nc4ccc(Cl)cc4)CC3)cc2NC1=O (stereo not given)	103*	25	-2	7	-13	-1	94*	75*
Cc1csc(-c2nc3ccccc3n2C(C(=O)NC(C)(C)C)c2ccccc2)c1 (stereo not given)	.	12	.	-6	-3	0	.	.
